This note sets out measurements from ChEMBL document CHEMBL1811897, “Nicotinic acetylcholine receptor efficacy and pharmacological properties of 3-(substituted phenyl)-2β-substituted tropanes” (J Med Chem, 2010).

Activity calls are given as the source filed them. Where only a bound is given, the exact number is not on record here.

Experiment [1] deals with T1, Neuronal acetylcholine receptor; alpha4/beta2 (Homo sapiens, UniProt P17787+P43681). Kind of experiment: Antagonist activity against human alpha4beta2 nAChR in SHEP1 cells assessed as inhibition of carbamylcholine induced 86Rb+ efflux. The format is functional, cell-based. An outline of the steps:
(§1)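 86Rb+ efflux was evoked by carbamylcholine at its EC80–EC90 concentration, with test ligand present. Cells were TE671/RD (α1*), SH-SY5Y (α3β4*) or transfected SH-EP1 (α4β2 or α4β4). For weak antagonists the minimum was fixed at 0%.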

The subject of experiment [2] is Mus musculus. Kind of experiment: Antipyretic activity against nicotine-induced hypothermia in ICR mouse assessed as change in rectal temperature dministered subcutaneously 15 mins prior to nicotine challenge and measured after 30 mins of 2.5 mg/kg nicotine challenge. The format is functional, organism-based. More on the design: dose 2.5 mg/kg, route subcutaneous. The procedure, abridged:
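Male ICR mice (20–25 g) were pretreated with saline or test drug 15 min before s.c. nicotine at 2.5 mg/kg. Rectal temperature was read by thermistor probe (24 mm insertion) just before and 30 min after nicotine, and the change was taken. Ambient temperature was 21–24 °C. AD50 with confidence limits came from ≥4 doses and ≥8 mice per dose.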

For experiment [3], the species on record is Homo sapiens. Kind of experiment: Selectivity ratio for human DAT over human NET.
Experiment [4] deals with Mus musculus. The experiment in a line: Inhibition of nicotine-induced antinociception activity in ICR mouse assessed as paw licking and jumping latency dministered subcutaneously 15 mins prior to nicotine challenge and measured after 5 mins of 2.5 mg/kg nicotine challenge by hot plate test. The format is functional, organism-based. On the set-up: dose 2.5 mg/kg, route subcutaneous. The procedure, abridged: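 Hot plate was held at 55 °C with a 40 s cutoff. End-point was paw lick or jump. Control latency was measured twice, ≥10 min apart. Response was calculated as %MPE. Groups of 8–12; AD50 from ≥4 doses.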
On the technique in general: Hot-plate and tail-flick tests time the reaction to a heat stimulus.

Experiment [5] concerns Mus musculus. The experiment in a line: Inhibition of nicotine-induced antinociception activity in ICR mouse assessed as latency to remove tail administered subcutaneously 15 mins prior to nicotine challenge and measured after 5 mins of 2.5 mg/kg nicotine challenge by tail-flick test. More on the design: dose 2.5 mg/kg, route subcutaneous. The format is functional, organism-based. The procedure, abridged:
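Radiant heat was aimed at the upper tail, with a 10 s cutoff. Baseline latency was 2–4 s for each mouse. Response was expressed as %MPE. AD50 with confidence limits came from ≥4 doses and ≥8 mice per dose.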

Experiment [6] relates to Mus musculus. Kind of experiment: Inhibition of nicotine-induced hypolocomotion in ICR mouse assessed as number of photocell interruption dministered subcutaneously 15 mins prior to nicotine challenge and measured after 5 mins of […] nicotine challenge. In kind it is functional, organism-based. On the set-up: dose 1.5 mg/kg, route subcutaneous.
Experiment [7] deals with Mus musculus. Kind of experiment: Inhibition of nicotine-induced conditioned place preference in ICR mouse assessed as activity count and time spent in chamberdministered subcutaneously 15 mins prior to 0.5 mg/kg nicotine challenge up to 4 days using photosensors. In kind it is functional, organism-based. More on the design: dose 0.5 mg/kg, route subcutaneous. An outline of the steps: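 Unbiased three-compartment CPP in male ICR mice. Day 1: 5 min confinement to the middle compartment, then 15 min free access; mice were grouped by equal bias. Days 2–4: vehicle or test drug s.c. 15 min before nicotine (0.5 mg/kg s.c.) in the paired side, with saline on the opposite side, 20 min sessions. Day 5: drug-free test with photosensor recording. AD50 from ≥3 doses, ≥8 mice per dose.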

The species entered for experiment [8] is Homo sapiens. Kind of experiment: Selectivity for human DAT over human ganglionic alpha3beta4alpha5beta2 nAChR.
In experiment [9] the target is Sodium-dependent serotonin transporter (Homo sapiens, UniProt P31645). Kind of experiment: Inhibition of human SERTexpressed in HEK293 cells assessed as inhibition of [3H]5HT reuptake after 10 mins by scintillation counting. The format is cell-based.
Chain of Sodium-dependent serotonin transporter (P31645 whole entry): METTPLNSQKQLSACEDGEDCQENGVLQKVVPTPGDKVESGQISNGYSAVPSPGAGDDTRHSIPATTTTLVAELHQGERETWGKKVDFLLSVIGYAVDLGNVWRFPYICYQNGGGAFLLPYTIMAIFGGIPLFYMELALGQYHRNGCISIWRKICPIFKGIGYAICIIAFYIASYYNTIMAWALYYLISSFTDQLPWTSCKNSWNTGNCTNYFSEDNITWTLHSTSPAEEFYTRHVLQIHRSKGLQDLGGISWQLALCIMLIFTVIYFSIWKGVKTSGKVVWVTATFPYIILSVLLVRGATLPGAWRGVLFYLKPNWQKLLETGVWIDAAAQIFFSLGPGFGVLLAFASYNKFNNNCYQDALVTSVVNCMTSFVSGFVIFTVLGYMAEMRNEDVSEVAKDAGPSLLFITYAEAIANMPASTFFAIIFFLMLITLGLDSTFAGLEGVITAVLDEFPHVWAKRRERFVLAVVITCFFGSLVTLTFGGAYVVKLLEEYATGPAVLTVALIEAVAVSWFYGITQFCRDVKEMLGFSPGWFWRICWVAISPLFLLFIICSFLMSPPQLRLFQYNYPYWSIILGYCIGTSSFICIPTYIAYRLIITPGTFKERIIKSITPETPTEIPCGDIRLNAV
The species entered for experiment [10] is Homo sapiens. Kind of experiment: Selectivity ratio for human DAT over human SERT.
Experiment [11] has as its target T2, Acetylcholine receptor; alpha1/beta1/delta/gamma (Homo sapiens, UniProt P02708+P07510+P11230+Q07001). Kind of experiment: Antagonist activity against human muscle-type alpha1beta1gammadelta nAChR in TE671/RD cells assessed as inhibition of carbamylcholine induced 86Rb+ efflux. The format is functional, cell-based. The procedure, abridged:
as §1

Experiment [12] concerns the target Sodium-dependent dopamine transporter (Homo sapiens, UniProt Q01959). The experiment in a line: Inhibition of human DAT expressed in HEK293 cells assessed as inhibition of [3H]DA reuptake after 10 mins by scintillation counting. In kind it is cell-based.
For experiment [13], the target named is T1, Neuronal acetylcholine receptor; alpha4/beta2. Kind of experiment: Agonist activity at human alpha4beta2 nAChR in SHEP1 cells assessed as 86Rb+ efflux at 5 nM to 100 uM. In kind it is functional, cell-based. An outline of the steps: (§2)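 Test ligands were applied alone at ~5 nM to 100 μM in 86Rb+ efflux assays. Cells were TE671/RD (endogenous muscle-type α1*), SH-SY5Y (endogenous α3β4*) or transfected SH-EP1 (human α4β2 or α4β4). Non-specific efflux was subtracted. Intrinsic activity was normalized to specific efflux, defined as efflux with fully efficacious carbamylcholine minus efflux with buffer alone.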

The species entered for experiment [14] is Homo sapiens. Kind of experiment: Selectivity for human ganglionic alpha3beta4alpha5beta2 nAChR over human alpha4beta2 nAChR.
Experiment [15] concerns the target Neuronal acetylcholine receptor; alpha3/beta4 (Homo sapiens) (UniProt P30926+P32297). Kind of experiment: Antagonist activity against human ganglionic alpha3beta4 nAChR in SHSY5Y cells assessed as inhibition of carbamylcholine induced 86Rb+ efflux at 10 uM. Conditions: SH-SY5Y. The format is functional, cell-based.
Experiment [16] concerns the target T3, Neuronal acetylcholine receptor; alpha4/beta4 (Homo sapiens, UniProt P30926+P43681). Kind of experiment: Agonist activity against human alpha4beta4 nAChR in SHEP1 cells assessed as 86Rb+ efflux at 5 nM to 100 uM. In kind it is functional, cell-based. An outline of the steps: as §2
Experiment [17] has as its target T3, Neuronal acetylcholine receptor; alpha4/beta4. The experiment in a line: Antagonist activity against human alpha4beta4 nAChR in SHEP1 cells assessed as inhibition of carbamylcholine induced 86Rb+ efflux. The format is functional, cell-based. An outline of the steps: as §1
The target of experiment [18] is Sodium-dependent noradrenaline transporter (Homo sapiens, UniProt P23975). The experiment in a line: Inhibition of human NET expressed in HEK293 cells assessed as inhibition of [3H]NE reuptake after 10 mins by scintillation counting. In kind it is cell-based.
Chain of Sodium-dependent noradrenaline transporter (P23975 whole entry): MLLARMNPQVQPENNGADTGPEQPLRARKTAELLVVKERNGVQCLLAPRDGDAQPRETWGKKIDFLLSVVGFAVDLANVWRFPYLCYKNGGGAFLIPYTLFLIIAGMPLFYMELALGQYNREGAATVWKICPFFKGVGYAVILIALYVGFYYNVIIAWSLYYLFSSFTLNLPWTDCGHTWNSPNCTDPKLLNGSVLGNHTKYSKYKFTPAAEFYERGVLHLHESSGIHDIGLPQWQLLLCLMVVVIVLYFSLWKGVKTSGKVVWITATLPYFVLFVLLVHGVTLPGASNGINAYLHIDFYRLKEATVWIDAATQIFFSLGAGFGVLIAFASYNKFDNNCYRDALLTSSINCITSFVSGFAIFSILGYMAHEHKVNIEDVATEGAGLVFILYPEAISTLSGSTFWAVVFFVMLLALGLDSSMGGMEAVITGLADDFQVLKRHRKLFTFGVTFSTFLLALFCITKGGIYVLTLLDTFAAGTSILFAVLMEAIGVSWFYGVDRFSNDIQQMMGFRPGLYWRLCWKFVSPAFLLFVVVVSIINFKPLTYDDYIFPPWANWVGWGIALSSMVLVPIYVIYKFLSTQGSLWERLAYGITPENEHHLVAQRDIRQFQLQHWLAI
The target of experiment [19] is T2, Acetylcholine receptor; alpha1/beta1/delta/gamma. Kind of experiment: Agonist activity at human muscle-type alpha1beta1gammadelta nAChR in TE671/RD cells assessed as 86Rb+ efflux at 5 nM to 100 uM. In kind it is functional, cell-based. An outline of the steps:
as §2

The species named for experiment [20] is Homo sapiens. Kind of experiment: Selectivity for human NET over human DAT.
The species entered for experiment [21] is Homo sapiens. Kind of experiment: Selectivity for human NET over human ganglionic alpha3beta4alpha5beta2 nAChR.
For experiment [22], the target named is Cannabinoid receptor 1 (Homo sapiens) (UniProt P21554). Kind of experiment: Positive allosteric modulator activity at CB1 receptor.

T1 sequence (P17787 whole entry): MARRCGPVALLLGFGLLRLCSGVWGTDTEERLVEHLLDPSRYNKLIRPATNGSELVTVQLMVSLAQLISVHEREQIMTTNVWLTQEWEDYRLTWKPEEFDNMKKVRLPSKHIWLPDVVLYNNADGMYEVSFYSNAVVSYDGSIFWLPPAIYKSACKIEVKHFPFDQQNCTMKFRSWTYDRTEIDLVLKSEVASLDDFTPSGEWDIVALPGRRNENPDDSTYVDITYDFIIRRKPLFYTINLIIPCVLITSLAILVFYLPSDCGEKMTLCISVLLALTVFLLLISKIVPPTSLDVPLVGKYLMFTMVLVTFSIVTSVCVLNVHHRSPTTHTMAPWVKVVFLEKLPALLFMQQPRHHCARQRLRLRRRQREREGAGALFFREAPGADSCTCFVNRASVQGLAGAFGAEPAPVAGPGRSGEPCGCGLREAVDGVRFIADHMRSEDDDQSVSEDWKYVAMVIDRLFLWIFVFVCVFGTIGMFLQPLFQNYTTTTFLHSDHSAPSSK
T1 sequence (P43681 whole entry): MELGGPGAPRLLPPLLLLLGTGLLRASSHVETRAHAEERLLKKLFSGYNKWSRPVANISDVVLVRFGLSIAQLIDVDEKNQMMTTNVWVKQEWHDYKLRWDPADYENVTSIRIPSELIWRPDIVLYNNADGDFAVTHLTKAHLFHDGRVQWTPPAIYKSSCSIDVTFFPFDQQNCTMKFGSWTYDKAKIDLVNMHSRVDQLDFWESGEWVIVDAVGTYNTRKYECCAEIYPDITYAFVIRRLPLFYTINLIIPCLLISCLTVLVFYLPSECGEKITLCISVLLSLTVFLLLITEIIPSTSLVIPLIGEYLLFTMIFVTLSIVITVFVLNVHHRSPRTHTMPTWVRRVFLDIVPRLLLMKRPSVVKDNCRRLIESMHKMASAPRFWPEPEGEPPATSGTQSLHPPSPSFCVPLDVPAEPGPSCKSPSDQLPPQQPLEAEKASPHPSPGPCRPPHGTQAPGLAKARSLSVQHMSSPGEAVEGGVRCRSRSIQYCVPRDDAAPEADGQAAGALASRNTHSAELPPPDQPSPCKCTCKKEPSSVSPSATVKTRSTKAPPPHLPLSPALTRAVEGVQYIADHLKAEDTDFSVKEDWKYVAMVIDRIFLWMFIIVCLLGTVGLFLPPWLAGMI
T2 sequence (P02708 whole entry): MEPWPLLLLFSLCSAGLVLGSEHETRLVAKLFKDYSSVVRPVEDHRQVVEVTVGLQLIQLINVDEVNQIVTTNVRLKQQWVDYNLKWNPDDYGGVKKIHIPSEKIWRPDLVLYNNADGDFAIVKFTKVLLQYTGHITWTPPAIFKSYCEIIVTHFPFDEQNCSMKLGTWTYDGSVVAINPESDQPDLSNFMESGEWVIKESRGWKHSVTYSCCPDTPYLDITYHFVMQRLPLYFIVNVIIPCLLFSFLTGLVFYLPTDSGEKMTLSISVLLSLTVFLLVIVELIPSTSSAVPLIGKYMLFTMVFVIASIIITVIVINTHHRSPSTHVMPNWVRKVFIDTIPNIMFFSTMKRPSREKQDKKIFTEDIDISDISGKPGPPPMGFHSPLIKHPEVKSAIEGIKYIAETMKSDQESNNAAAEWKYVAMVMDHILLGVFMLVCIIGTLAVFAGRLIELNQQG
T2 sequence (P07510 whole entry): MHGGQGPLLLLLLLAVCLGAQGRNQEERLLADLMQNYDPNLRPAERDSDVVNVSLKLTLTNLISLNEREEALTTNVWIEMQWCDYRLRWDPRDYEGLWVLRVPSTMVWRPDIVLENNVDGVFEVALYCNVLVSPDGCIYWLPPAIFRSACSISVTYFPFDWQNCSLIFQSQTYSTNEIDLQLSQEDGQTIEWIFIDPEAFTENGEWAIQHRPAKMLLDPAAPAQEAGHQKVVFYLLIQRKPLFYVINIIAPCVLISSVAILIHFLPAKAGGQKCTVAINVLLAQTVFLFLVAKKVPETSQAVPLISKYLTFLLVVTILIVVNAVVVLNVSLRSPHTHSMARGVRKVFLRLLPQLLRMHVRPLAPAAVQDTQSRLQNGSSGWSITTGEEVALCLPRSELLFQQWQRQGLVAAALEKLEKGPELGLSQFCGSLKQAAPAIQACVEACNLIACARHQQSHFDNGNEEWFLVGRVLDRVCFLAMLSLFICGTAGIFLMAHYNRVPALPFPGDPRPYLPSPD
T2 sequence (P11230 whole entry): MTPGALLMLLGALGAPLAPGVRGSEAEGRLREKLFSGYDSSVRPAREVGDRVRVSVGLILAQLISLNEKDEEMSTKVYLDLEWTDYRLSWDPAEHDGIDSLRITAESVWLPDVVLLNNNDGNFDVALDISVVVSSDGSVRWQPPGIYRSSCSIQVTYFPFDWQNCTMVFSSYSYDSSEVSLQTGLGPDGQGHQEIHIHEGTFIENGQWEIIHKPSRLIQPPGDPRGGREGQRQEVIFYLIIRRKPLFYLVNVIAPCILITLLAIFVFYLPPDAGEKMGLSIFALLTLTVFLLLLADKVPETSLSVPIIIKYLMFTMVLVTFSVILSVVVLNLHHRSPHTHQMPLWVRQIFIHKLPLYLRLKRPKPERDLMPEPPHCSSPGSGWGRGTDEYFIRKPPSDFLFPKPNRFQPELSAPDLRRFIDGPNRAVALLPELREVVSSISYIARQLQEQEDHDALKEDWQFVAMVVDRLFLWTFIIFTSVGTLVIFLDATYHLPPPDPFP
T2 sequence (Q07001 whole entry): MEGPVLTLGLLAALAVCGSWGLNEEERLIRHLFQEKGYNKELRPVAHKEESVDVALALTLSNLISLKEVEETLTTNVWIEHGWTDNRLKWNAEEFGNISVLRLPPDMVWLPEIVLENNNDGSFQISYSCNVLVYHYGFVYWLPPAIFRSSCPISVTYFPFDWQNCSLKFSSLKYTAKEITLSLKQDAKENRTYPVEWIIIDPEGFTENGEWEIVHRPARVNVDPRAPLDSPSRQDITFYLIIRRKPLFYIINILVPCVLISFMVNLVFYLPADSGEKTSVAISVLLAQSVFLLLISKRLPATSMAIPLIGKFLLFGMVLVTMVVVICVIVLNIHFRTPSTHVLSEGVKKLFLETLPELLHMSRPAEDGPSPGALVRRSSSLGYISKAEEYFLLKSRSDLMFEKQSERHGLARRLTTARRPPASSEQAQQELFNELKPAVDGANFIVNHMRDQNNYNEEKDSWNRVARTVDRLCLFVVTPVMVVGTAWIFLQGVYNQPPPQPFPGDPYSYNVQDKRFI
T3 sequence (P30926 whole entry): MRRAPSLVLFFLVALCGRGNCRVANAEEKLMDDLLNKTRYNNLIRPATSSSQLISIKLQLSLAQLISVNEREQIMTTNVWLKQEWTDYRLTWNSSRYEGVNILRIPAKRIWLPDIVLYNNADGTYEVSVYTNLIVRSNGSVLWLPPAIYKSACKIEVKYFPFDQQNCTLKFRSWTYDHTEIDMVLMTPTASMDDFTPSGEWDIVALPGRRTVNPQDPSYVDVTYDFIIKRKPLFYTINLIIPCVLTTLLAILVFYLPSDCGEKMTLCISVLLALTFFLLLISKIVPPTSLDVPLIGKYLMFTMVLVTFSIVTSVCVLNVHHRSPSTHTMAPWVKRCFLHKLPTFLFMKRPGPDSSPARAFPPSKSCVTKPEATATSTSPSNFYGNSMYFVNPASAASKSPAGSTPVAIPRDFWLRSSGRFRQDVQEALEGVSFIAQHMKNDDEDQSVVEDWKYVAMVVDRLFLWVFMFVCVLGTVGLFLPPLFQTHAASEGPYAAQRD
T3 sequence (P43681 whole entry): as the sequence (P43681 whole entry) above

Take `Cc1cc2nc([C@H]3[C@@H](c4ccc(Cl)cc4)C[C@@H]4CC[C@H]3N4C)[nH]c2cc1C`: the IC50 in [1] was 1.8 µM; in the experiment with Mus musculus [2], greater than 20 mg/kg; with Mus musculus [4] it was 19 mg/kg; in the experiment on Mus musculus [5], 0.11 mg/kg; in the experiment with Mus musculus [6], greater than 20 mg/kg; in the experiment on Mus musculus [7], 0.45 mg/kg. In addition, the IC50 in experiment [9] is greater than 100 µM; in experiment [11] it was 4.7 µM; in experiment [12], 0.0073 µM; in experiment [17] it was 4.3 µM; in experiment [18] it was 0.019 µM. Also, the Ratio IC50 stood at 2 in the experiment filed under Homo sapiens [3], 78 in the experiment filed under Homo sapiens [8], 2 in the experiment listed under Homo sapiens [10] and 3 in the experiment filed under Homo sapiens [14]. In addition, the outcome in experiment [13], in [16] and in [19] was inactive. Also, the inhibition entry in experiment [15] was “Active”.

Turning to `COC(=O)[C@H]1[C@@H](c2ccc(Cl)c(C)c2)C[C@@H]2CC[C@H]1N2`, the IC50 in experiment [1] is 16 µM; in the experiment with Mus musculus [2], 0.23 mg/kg; in the experiment with Mus musculus [4], 0.78 mg/kg; with Mus musculus [5], 0.003 mg/kg; in the experiment with Mus musculus [6], 0.41 mg/kg; in the experiment on Mus musculus [7] it was 0.25 mg/kg. Further, the IC50 is 0.0062 µM in experiment [9]; 11 µM in experiment [11]; 0.0023 µM in experiment [12]; 12 µM in experiment [17]; 0.0009 µM in experiment [18]. Moreover, the Ratio IC50 in the experiment listed under Homo sapiens [20] was 2; in the experiment listed under Homo sapiens [21], 3500. For the same molecule, the result in experiment [13], in [16] and in experiment [19] was inactive.

`COC(=O)[C@H]1[C@@H](c2ccc(Cl)c(C)c2)C[C@@H]2CC[C@H]1N2C`: the IC50 in experiment [1] came to 9.8 µM; in the experiment with Mus musculus [2], 0.14 mg/kg; in the experiment with Mus musculus [4], 0.35 mg/kg; in the experiment on Mus musculus [5], 0.21 mg/kg; in the experiment on Mus musculus [6], 0.11 mg/kg; in the experiment on Mus musculus [7], 0.25 mg/kg. For the same molecule, the IC50 worked out at 0.001 µM in [9]; 26 µM in experiment [11]; 0.002 µM in experiment [12]; 24 µM in experiment [17]; 0.0011 µM in experiment [18]. For the same molecule, the Ratio IC50 in the experiment filed under Homo sapiens [20] was determined as 2; in the experiment filed under Homo sapiens [21], 3500; in the experiment filed under Homo sapiens [14], 3. Besides, the result in experiment [13], in [16] and in experiment [19] was inactive.

Take `Cc1ccc([C@H]2C[C@@H]3CC[C@H]([C@H]2c2cc(-c4ccc(Cl)cc4)no2)N3C)cc1`: the IC50 in experiment [1] was 942 µM; in the experiment with Mus musculus [2], greater than 20 mg/kg; in the experiment with Mus musculus [4] it was greater than 20 mg/kg; in the experiment on Mus musculus [5] it was greater than 20 mg/kg; with Mus musculus [6] it was 8.7 mg/kg; with Mus musculus [7], 0.013 mg/kg. Besides, the IC50 in experiment [9] was greater than 100 µM; in [11], 95 µM; in [12], 0.011 µM; in [17], 57 µM; in [18], 0.31 µM. Moreover, in [22], the outcome was Active. For the same molecule, the outcome in [13], in [16] and in experiment [19] was inactive.
